Data from PMC9647114 (Journal of Clinical and Translational Hepatology, 2022).
Bridges are numbered along the chain shown (N, C = ends). Where no end group is shown, it is not given here.

Tests used:
[1] = system: HCC-LM3 cells; experiment: Confocal fluorescence microscopy of probe binding to HCC-LM3 cells; assay type: cell-based, human; settings: 6 nM probe, 2 h incubation, Fig. 1B
Outline: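 HCC-LM3 cells were grown on glass coverslips for 24 h, then incubated with 6 nM Cy7-labelled probe for 2 h and washed three times in PBS. They were fixed in 4% paraformaldehyde, permeabilised with 0.2% Triton X-100 and blocked with 5% BSA. Staining used rabbit anti-integrin α6 (1:250, overnight, 4°C), then fluorescein goat anti-rabbit (1:1,000, 1 h, 37°C), with DAPI for nuclei. Imaged by confocal microscopy.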

[2] = system: orthotopic HCC lesions; experiment: NIRF imaging with Cy5 probe, orthotopic HCC mice; assay type: in vivo; settings: i.v., Supplementary Fig. 1
[3] = system: H22 cells; experiment: CCK-8 in vitro cytotoxicity assay; assay type: cell-based, mouse; settings: 0 to 500 nM, 48 h or 72 h, Supplementary Fig. 3
Outline: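 H22 mouse hepatoma cells grown in DMEM with 10% FBS and 1% pen/strep at 37°C, 5% CO2. Cells were seeded at 3×10^3 per well and left 24 h, then exposed to the Cy7-labelled peptide probe at 0–500 nM for 48 h or 72 h. CCK-8 reagent was then added for 2 h, and absorbance was read at 450 nm.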

[4] = system: subcutaneous HCC-LM3 tumor; experiment: NIRF imaging and ex vivo biodistribution, subcutaneous HCC-LM3 tumor model; assay type: in vivo; settings: mice, i.v., statement of the discussion
[5] = system: orthotopic HCC-LM3 tumors; experiment: NIRF imaging, orthotopic HCC-LM3 tumor model; assay type: in vivo, mice; settings: post-injection; sustained until 24 h
[6] = system: orthotopic HCC-H22 tumors; experiment: NIRF imaging and biodistribution, orthotopic HCC-H22 tumor model; assay type: in vivo, mice; settings: orthotopic HCC-H22, tumor and major organs 48 h after injection, Fig. 3
Outline: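 Nude mice carried orthotopic luciferase-tagged H22 liver lesions and received Cy7-labelled probe or Cy7-control peptide i.v. by tail vein. NIRF imaging used 740 nm excitation and a 780 nm filter. Mice were killed 48 h post-injection, and tumor, heart, liver, spleen, kidney, lung and brain were imaged ex vivo. Organ fluorescence intensity was quantified.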

[7] = system: subcutaneous HCC-LM3 tumors; experiment: Photoacoustic imaging, subcutaneous HCC-LM3 tumors; assay type: in vivo, mice; settings: after i.v. injection, 0 to 48 h
[8] = system: major organs; experiment: In vivo toxicity by H&E staining of major organs; settings: imaging dose; heart, spleen, lung, kidney, brain of H22 tumor-bearing nude mice vs control group, Supplementary Fig. 9
[9] = system: integrin a6; settings: peptide identified by phage display; cited from earlier work

Sequence: CGGGGGGGC (cysteine pairing not given here) [Cy7-control, reference compound]
- Fluorescence signal in cells by confocal microscopy [1]: no fluorescence response

Sequence: CRWYDENAC (disulfide 1-9 (inferred)) [Cy5-RWY]
- Homing of probe to HCC lesions (NIRF) [2]: specifically homed to HCC lesions

Sequence: CRWYDENAC (disulfide 1-9 (inferred)) [Cy7-RWY]
- Fluorescence signal in cells by confocal microscopy [1]: Strong red fluorescence signals
- Cytotoxicity (cell viability, CCK-8) [3]: no significant cytotoxicity
- Renal clearance [4]: fast renal clearance
- Time at which tumor fluorescence signal reached a steady level [5]: 6 h
- Ex vivo fluorescence signal in tumors [6]: high level of the fluorescence signal
- Time at which NIRF and PA signals in the tumor peaked [7]: 24 h
- Time at which NIRF and PA signals started to accumulate in the tumor [7]: 2 h
- Cell and tissue damage in major organs (H&E) [8]: did not find significant cell and tissue damage

Sequence: CRWYDENAC (disulfide 1-9 (inferred)) [RWY]
- Binding to integrin a6 [9]: high specificity and affinity
